Reference: ChEMBL document CHEMBL1125866, “Aldophosphamide acetal diacetate and structural analogues: synthesis and cytotoxicity studies” (J Med Chem, 1991)

Legend:
[1] = Half-life in […] Phosphate buffer at pH 7.4(37 degrees C); type: ADME
Method in brief: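 Acetal at 100 μM in 0.05 M phosphate buffer, pH 7.4, shaken at 37 °C without enzyme. Aliquots taken at intervals (typically 2–50 h) and parent drug measured by reverse-phase C-18 HPLC with UV detection at 220 nm. Half-life from linear least-squares regression of pseudo-first-order decay.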

[2] = system: carboxylate esterase; assay: Half-life in […] at pH 7.4(37 degrees C) in the presence of pig Liver Carboxylate Esterase; type: ADME, Sus scrofa; settings: pig liver carboxylate esterase in phosphate buffer
Method in brief: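 Acetal at 100 μM in 0.05 M phosphate buffer, pH 7.4, at 37 °C with pig liver carboxylate esterase, 2 units per μmol substrate (1 unit hydrolyses 1.0 μmol ethyl butyrate/min at pH 8.0, 25 °C). Samples vortexed, centrifuged, supernatant analysed by C-18 HPLC, UV 220 nm. Half-life by least-squares regression, pseudo-first-order.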

[3] = system: L1210; assay: Concentration required to reduce the viability of L1210 cells by 50% after 1-h incubation at 37 degrees C; type: functional, cell-based; settings: Mus musculus, L1210, 1 h
Method in brief: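 Exposed to at least seven drug concentrations (0.1–300 μM) for 1 h at 37 °C, washed, regrown drug-free 72 h. MTT reduction read at 570 nm. IC50 from concentration–viability plot, average of duplicates.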

Row | SMILES | half-life [1] [h] | half-life [2] [s] | IC50 [3] [µM]
1 | CCN(CC)P(=O)(OCCC(OC(C)=O)OC(C)=O)N(CCCl)CCCl (configuration not stated) | 37 | 40 | 78
2 | CC(=O)OC(CCOP(N)(=O)N(CCCl)CCCl)OC(C)=O (configuration not stated) | 38 | 36 | 0.9
3 | CC(=O)OC(CCOP(=O)(N(C)C)N(CCCl)CCCl)OC(C)=O (configuration not stated) | 36 | 36 | > 245
4 | CC(=O)OC(CCOP(N)(=O)N(CCCl)CCCl)OC(C)=O.O=S(=O)(O)CCS (configuration not stated) |  |  | 0.9
5 | C=CC=O.O=S(=O)(O)CCS |  |  | 168
6 | O=P1(N(CCCl)CCCl)NC(OO)CCO1.O=S(=O)(O)CCS (configuration not stated) |  |  | 90
7 | CNP(=O)(OCCC(OC(C)=O)OC(C)=O)N(CCCl)CCCl (configuration not stated) | 42 | 42 | 38
8 | CCNP(=O)(OCCC(OC(C)=O)OC(C)=O)N(CCCl)CCCl (configuration not stated) | 40 | 42 | 29
9 | C=CC=O [ACROLEIN] |  |  | 48
10 | O=P1(N(CCCl)CCCl)NCCCO1 (configuration not stated) [CYCLOPHOSPHAMIDE ANHYDROUS] |  |  | > 300
11 | O=S(=O)(O)CCS [MESNA] |  |  | > 200
12 | O=P1(N(CCCl)CCCl)NC(OO)CCO1 (configuration not stated) [PERFOSFAMIDE] |  |  | 90
